Experimental data taken from ChEMBL document CHEMBL1139482, “Synthesis and evaluation of quindoline derivatives as G-quadruplex inducing and stabilizing ligands and potential inhibitors of telomerase” (J Med Chem, 2005).
Calls of active or inactive are those of the source. The rule behind the calls is not given here.

What was measured:
Homo sapiens [1] = species on record: Homo sapiens; test: Induction of G-quadruplex in G-rich human telomere 21 DNA assessed as circular dichroism spectral change at 50 uM
Procedure, shortened: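 Telo21 at 5 μM strand in 10 mM Tris-HCl pH 7.4, no metal ions, compound at 50 μM. Annealed at 90 °C, cooled slowly, held at 4 °C for several hours. CD recorded 320–200 nm, 16 scans at 100 nm/min, 1 nm bandwidth, buffer baseline subtracted.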

[2] = Dissociation constant, pKa of the compound; type: physicochemical
Procedure, shortened: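 UV titration across pH. Molar extinction coefficient read at the two wavelengths where ε changes most between acidic and basic solution, then plotted against pH. pKa taken as the pH midway between the horizontal sections of the curve.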

[3] = Inhibition of telomerase by TRAP assay; parameters: species or system Homo sapiens
Procedure, shortened: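 Cell-free modified TRAP using A2780 ovarian carcinoma extract, 0.04 μg protein. TS primer extended in TRAP buffer pH 8.3 with 68 mM KCl, 1.5 mM MgCl2, 50 μM dNTPs and [32P]dCTP, agent up to 50 μM final, 20 min at 25 °C. Then 31 PCR cycles; products read by denaturing gel phosphorimaging or filter scintillation counting.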

Homo sapiens [4] = species on record: Homo sapiens; test: Destruction of parallel G-quadruplexes in mixed G-quadruplex human telomere 21 DNA in presence of 0.1 M potassium
Homo sapiens [5] = species on record: Homo sapiens; test: Induction of G-quadruplex in G-rich human telomere 21 DNA in presence of 100 mM K+ ions by EMSA
Procedure, shortened: (§1)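 Native-gel shift of 20 μM telo21 in 10 mM Tris-HCl pH 7.4, with or without 100 mM KCl, heated 95 °C for 10 min then cooled. Compound titrated in at increasing concentrations and incubated 4–8 h at room temperature. Run on native 15% PAGE in TBE for 2 h, silver-stained; G-quadruplex and single-strand bands scored.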

Homo sapiens [6] = species on record: Homo sapiens; test: Induction of G-quadruplex in G-rich human telomere 21 DNA by EMSA; procedure, shortened: as §1

Structure (SMILES) | Activity (Homo sapiens [1]) | pKa [2] | IC50 [3] [µM] | Activity (Homo sapiens [4]) | Activity (Homo sapiens [5]) | Activity (Homo sapiens [6])
CN(C)CCCNc1c2ccccc2nc2c1oc1ccccc12 | Active | 8.3 | 3.29 | – | – | –
c1ccc2c(NCCN3CCOCC3)c3[nH]c4ccccc4c3nc2c1 | Active | 8.4 | 0.55 | Active | Active | Active
c1ccc2c(NCCN3CCOCC3)c3oc4ccccc4c3nc2c1 | Active | 8.2 | 4.38 | – | – | –
OCCNc1c2ccccc2nc2c1[nH]c1ccccc12 | Active | 8.3 | 2.35 | – | – | –
CN(C)CCNc1c2ccccc2nc2c1oc1ccccc12 | Active | 8.2 | 7.11 | – | – | –
CN(C)CCNc1c2ccccc2nc2c1[nH]c1ccccc12 | Active | 8.3 | 1.12 | – | – | –
c1ccc2nc3c(cc2c1)[nH]c1ccccc13 [QUINDOLINE] | – | 4.2 | > 138 | – | – | –
OCCCNc1c2ccccc2nc2c1oc1ccccc12 | Active | 8.2 | 8.12 | – | – | –
CN(C)CCCNc1c2ccccc2nc2c1[nH]c1ccccc12 | Active | 8.4 | 0.44 | – | – | –
OCCCNc1c2ccccc2nc2c1[nH]c1ccccc12 | Active | 8.3 | 1.55 | – | – | –
OCCNc1c2ccccc2nc2c1oc1ccccc12 | Active | 8.2 | 12.3 | – | – | –
